Measured values: ChEMBL document CHEMBL4814060, “Design, synthesis and biological evaluation of novel pleuromutilin derivatives as potent anti-MRSA agents targeting the 50S ribosome” (Bioorg Med Chem, 2021)
Converted amounts (≈) assume the structure as drawn.

Experiments:
[1] = system: Staphylococcus aureus; test: Antibacterial activity against Staphylococcus aureus 144 assessed as inhibition of visible growth incubated for 24 hrs by CLSI protocol based broth microdilution method; type: functional
[2] = system: Staphylococcus aureus; test: Antibacterial activity against methicillin-resistant Staphylococcus aureus ATCC 43300 assessed as inhibition of visible growth incubated for 24 hrs by CLSI protocol based broth microdilution method; type: functional
[3] = system: Staphylococcus aureus; test: Antibacterial activity against Staphylococcus aureus AD3 assessed as inhibition of visible growth incubated for 24 hrs by CLSI protocol based broth microdilution method; type: functional
[4] = system: Staphylococcus aureus; test: Antibacterial activity against Staphylococcus aureus ATCC 29213 assessed as inhibition of visible growth incubated for 24 hrs by CLSI protocol based broth microdilution method; type: functional
[5] = system: Staphylococcus aureus; test: Antibacterial activity against methicillin-resistant Staphylococcus aureus ATCC 43300 assessed as reduction in bacterial growth at 4 times of MIC measured at 3 hrs by time kill assay; type: functional
Summary of the method: (§1)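 MRSA was grown in MH broth at 37 °C for 4.5 h and diluted to 1×10^6 CFU/mL. Compound was added at 1, 2, 4, 8, 16 or 32 × MIC; growth control had 0.9% saline only. Cultures were shaken at 37 °C and sampled at 0, 3, 6, 9 and 24 h. Samples were serially diluted in saline and plated on MH agar, with CFU counted after 24 h at 37 °C. Run in triplicate.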

[6] = biological target: T1, Bacterial 70S ribosome (Bacteria) (UniProt P0A7V0+P60723+P0AG67+P0A7R5+P0A7R9+P0A7S3+P0A7S9+P0AG59+P0ADZ4+P0A7T3+P0AG63+P0A7T7+P0A7U3+P0A7U7+P68679+P0A7V3+P0A7V8+P0A7W1+P02358+P02359+P0A7W7+P0A7X3+P0A7J3+P0A7J7+P0AA10+P0ADY3+P02413+P0ADY7+P0AG44+P0C018+P0A7K6+P0A7L0+P0A7L3+P0AG48+P61175+P0ADZ0+P60624+P68919+P0A7L8+P0A7M2+P0A7M6+P60422+P0AG51+P0A7N1+P0A7M9+P0A7N4+P0A7N9+P0A7P5+P0A7Q1+Q2EEQ2+P0A7Q6+P60438+P62399+P0AG55+P0A7K2); test: Binding affinity to Staphylococcus aureus ATCC 43300 50S ribosome assessed as dissociation rate constant by SPR analysis; type: subcellular
Summary of the method: (§2)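 The 50S subunit was purified from ATCC 43300 by sucrose cushion, a 7–30% sucrose gradient and PEG precipitation. Compounds at 100 µM in DMSO were photo-crosslinked onto the chip and printed four times each. Ribosome at 200–3200 nM in PBST (pH 7.4, 0.1% Tween 20) was run at 4 °C: association 600 s, then dissociation 360 s, both at 0.5 µL/s. Surface was regenerated with glycine-HCl pH 2.0.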

[7] = biological target: T1, Bacterial 70S ribosome (Bacteria); test: Binding affinity to Staphylococcus aureus ATCC 43300 50S ribosome assessed as association constant by SPR analysis; type: subcellular; summary of the method: as §2
[8] = system: Staphylococcus aureus; test: Bactericidal activity against methicillin-resistant Staphylococcus aureus ATCC 43300 assessed as reduction in bacterial growth at 1 to 32 times of MIC measured upto 24 hrs by time kill assay; type: functional, organism-based; conditions: time hrs <=24, TDE = time-dependent effect; summary of the method: as §1
[9] = system: RAW264.7; test: Cytotoxicity against mouse RAW264.7 cells assessed as reduction in cell viability at < 40 ug/ml incubated for 16 hrs by MTT assay; conditions: raw264.7, 16 h
[10] = biological target: Cytochrome P450 3A4 (Homo sapiens, UniProt P08684); test: Inhibition of CYP3A4 in human liver microsomes using testosterone as substrate incubated for 5 mins followed by NADPH addition and measured after 5 mins by LC/MS/MS analysis
Summary of the method: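 Final conditions: human liver microsomes 0.2 mg/mL, testosterone 20 μmol/L, 0.1 M Tris pH 7.4, inhibitor at 2.5–80 μM. Plates were preincubated 5 min at 37 °C, then started with NADPH (final 1 mmol/L) and run 5 min. Reaction was stopped with acetonitrile containing loratadine as internal standard, and the supernatant was analysed by LC-MS/MS. IC50 was determined.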

[11] = system: Staphylococcus aureus; test: In vivo antibacterial activity against methicillin-resistant Staphylococcus aureus ATCC 43300 infected in ICR/Swiss mouse model of neutropenic thigh infection assessed as reduction in bacterial growth at 20 mg/kg, iv administered 2 hrs after infection and tissue collected after 24 hrs and measured after 24 hrs […]; type: functional
Summary of the method: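 Female ICR/Swiss mice, 6 weeks old, were made neutropenic with ip cyclophosphamide (150 mg/kg at day −4, 100 mg/kg at day −1). Each thigh received about 10^7 CFU/mL MRSA in 0.1 mL. At 2 h, mice got a single iv dose of 20 mg/kg or saline, with 3 mice (6 thighs) per group. At 24 h, thighs were homogenized in iced saline, diluted and plated on MH agar, and CFU counted after 24 h at 37 °C.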

Cytochrome P450 3A4, sequence (P08684 whole entry): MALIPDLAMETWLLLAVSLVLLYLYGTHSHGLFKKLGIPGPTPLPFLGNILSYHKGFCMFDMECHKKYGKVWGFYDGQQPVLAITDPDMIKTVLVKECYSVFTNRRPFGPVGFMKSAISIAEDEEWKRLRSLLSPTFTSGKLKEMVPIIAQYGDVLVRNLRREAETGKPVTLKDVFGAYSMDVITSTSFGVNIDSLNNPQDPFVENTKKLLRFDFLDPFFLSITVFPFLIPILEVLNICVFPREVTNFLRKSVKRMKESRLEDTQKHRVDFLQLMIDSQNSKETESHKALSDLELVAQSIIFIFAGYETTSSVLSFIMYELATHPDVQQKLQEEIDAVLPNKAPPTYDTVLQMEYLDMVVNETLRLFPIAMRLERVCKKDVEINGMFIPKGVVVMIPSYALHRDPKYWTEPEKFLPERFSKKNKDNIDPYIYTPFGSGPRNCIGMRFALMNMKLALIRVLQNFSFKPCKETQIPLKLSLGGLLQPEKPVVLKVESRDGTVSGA

Row | Compound | MIC [1] [µg/mL] | MIC [2] [µg/mL] | MIC [3] [µg/mL] | MIC [4] [µg/mL] | Activity [5] [log10CFU/ml] | Kdiss [6] | Ka [7] | Activity [8] | Activity [9] | IC50 [10] [µM] | Activity [11] [log10CFU/g]
1 | C=C[C@]1(C)C[C@@H](OC(=O)CSc2nc(N)n(C(=O)c3ccccc3Cl)n2)[C@]2(C)[C@H](C)CC[C@]3(CCC(=O)[C@H]32)[C@@H](C)[C@@H]1O | 1 (≈ 1.63 µM) | 0.5 (≈ 0.813 µM) | 0.5 (≈ 0.813 µM) | 0.5 (≈ 0.813 µM) |  |  |  |  |  |  | 
2 | C=C[C@]1(C)C[C@@H](OC(=O)CSc2nc(N)n(C(=O)c3cccc(F)c3)n2)[C@]2(C)[C@H](C)CC[C@]3(CCC(=O)[C@H]32)[C@@H](C)[C@@H]1O | 1 (≈ 1.67 µM) | 0.25 (≈ 0.418 µM) | 0.5 (≈ 0.835 µM) | 0.5 (≈ 0.835 µM) | -1.26 | 2.21 10^-5M | 5.4 10^2/Ms | Tde |  |  | 
3 | C=C[C@]1(C)C[C@@H](OC(=O)CSc2nc(N)n(C(=O)c3ccc(F)cc3Cl)n2)[C@]2(C)[C@H](C)CC[C@]3(CCC(=O)[C@H]32)[C@@H](C)[C@@H]1O | 1 (≈ 1.58 µM) | 1 (≈ 1.58 µM) | 0.5 (≈ 0.79 µM) | 1 (≈ 1.58 µM) |  |  |  |  |  |  | 
4 | C=C[C@]1(C)C[C@@H](OC(=O)CSc2nc(N)n(C(=O)c3cccc(OC)c3)n2)[C@]2(C)[C@H](C)CC[C@]3(CCC(=O)[C@H]32)[C@@H](C)[C@@H]1O | 0.5 (≈ 0.819 µM) | 0.25 (≈ 0.409 µM) | 0.5 (≈ 0.819 µM) | 0.5 (≈ 0.819 µM) |  |  |  |  |  |  | 
5 | C=C[C@]1(C)C[C@@H](OC(=O)CSc2nc(N)n(C(=O)c3ccc(F)cc3)n2)[C@]2(C)[C@H](C)CC[C@]3(CCC(=O)[C@H]32)[C@@H](C)[C@@H]1O | 1 (≈ 1.67 µM) | 0.5 (≈ 0.835 µM) | 1 (≈ 1.67 µM) | 1 (≈ 1.67 µM) |  |  |  |  |  |  | 
6 | C=C[C@]1(C)C[C@@H](OC(=O)CSc2nc(N)n(C(=O)c3ccc(C)cc3)n2)[C@]2(C)[C@H](C)CC[C@]3(CCC(=O)[C@H]32)[C@@H](C)[C@@H]1O | 0.125 (≈ 0.21 µM) | 0.125 (≈ 0.21 µM) | 0.125 (≈ 0.21 µM) | 0.125 (≈ 0.21 µM) | -1.95 | 2.2 10^-4M | 4.16 10^2/Ms | Tde | Non-Toxic | 3.95 | 1.89
7 | C=C[C@]1(C)C[C@@H](OC(=O)CSc2nc(N)n[nH]2)[C@]2(C)[C@H](C)CC[C@]3(CCC(=O)[C@H]32)[C@@H](C)[C@@H]1O | 2 (≈ 4.2 µM) | 1 (≈ 2.1 µM) | 1 (≈ 2.1 µM) | 1 (≈ 2.1 µM) |  |  |  |  |  |  | 
8 | C=C[C@]1(C)C[C@@H](OC(=O)CSc2nc(N)n(C(=O)c3ccc(Cl)cc3)n2)[C@]2(C)[C@H](C)CC[C@]3(CCC(=O)[C@H]32)[C@@H](C)[C@@H]1O | 1 (≈ 1.63 µM) | 0.5 (≈ 0.813 µM) | 1 (≈ 1.63 µM) | 1 (≈ 1.63 µM) |  |  |  |  |  |  | 
9 | C=C[C@]1(C)C[C@@H](OC(=O)CSc2nc(N)n(C(=O)c3ccc(OC(F)(F)F)cc3)n2)[C@]2(C)[C@H](C)CC[C@]3(CCC(=O)[C@H]32)[C@@H](C)[C@@H]1O | 2 (≈ 3.01 µM) | 1 (≈ 1.5 µM) | 1 (≈ 1.5 µM) | 2 (≈ 3.01 µM) |  |  |  |  |  |  | 
10 | C=C[C@]1(C)C[C@@H](OC(=O)CSc2nc(N)n(C(=O)c3ccccc3F)n2)[C@]2(C)[C@H](C)CC[C@]3(CCC(=O)[C@H]32)[C@@H](C)[C@@H]1O | 4 (≈ 6.68 µM) | 1 (≈ 1.67 µM) | 2 (≈ 3.34 µM) | 2 (≈ 3.34 µM) |  |  |  |  |  |  | 
11 | C=C[C@]1(C)C[C@@H](OC(=O)CSc2nc(N)n(C(=O)c3c(F)cccc3Cl)n2)[C@]2(C)[C@H](C)CC[C@]3(CCC(=O)[C@H]32)[C@@H](C)[C@@H]1O | 2 (≈ 3.16 µM) | 1 (≈ 1.58 µM) | 2 (≈ 3.16 µM) | 2 (≈ 3.16 µM) |  |  |  |  |  |  | 
